FGF22 binding: binders of human FGF22 protein, primary screen, FGF22 synaptogenesis inhibitor project, biophysical, thermal shift, single point. actives 1.5% (n = 340,000). activity (Tm shift, normalised), % at 9.99 µM. recombinant FGF22 thermal shift, SYPRO orange fluorescence; percent of sucrose octasulfate shift, DMSO zero;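 active = mean Tm shift, scaled 0 neutral to 100 positive control, at about 1.3% or above, every replicate too, limit read from the data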
Target sequence (Q9HCT0 whole entry, looked up): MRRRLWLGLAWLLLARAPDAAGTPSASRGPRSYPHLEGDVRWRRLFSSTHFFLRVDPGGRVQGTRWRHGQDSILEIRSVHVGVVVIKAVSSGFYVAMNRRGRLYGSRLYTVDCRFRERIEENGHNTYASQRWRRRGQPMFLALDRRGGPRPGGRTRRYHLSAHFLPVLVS
Cneo AK release: Cryptococcus neoformans cell lysis inducers, primary screen, AK release luminescence, single concentration; C. neoformans lysis, adenylate kinase release luminescence, 4 h; normalised: neutral wells 0, clomiphene wells 100; lysis activity, % at 15 µM; actives 0.2% (n = 360,000); AID 651654, 2012;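 active = mean lysis activity across replicates of at least 80%, whatever share of replicates individually reach that level; inactive = mean lysis activity below 80%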
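read-out = cell lysis signal | test system = log-phase Cryptococcus neoformans yeast cells | input = cells at 5 × 10^6 per mL | medium = fresh YPD growth medium | signal = luminescent adenylate kinase detection reagent | timing = 4 h at 37 °C static, read 1 h later | dosing = single dose | controls = Clomiphene as positive lysis control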
ERAP1 HTS inh: human ERAP1 aminopeptidase inhibitors, primary screen, biochemical, single point, plate reader; recombinant ERAP1, Leu-AMC fluorescence, 60 min; Endoplasmic reticulum aminopeptidase 1 (Homo sapiens), Q9NZ08; AID 652197, 2013; inhibition, % at 10.7 µM; actives 0.15% (n = 340,000);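 active = mean replicate inhibition of at least 30%, or all replicates individually reaching that 30% level; inactive = mean below 30% and not every replicate reaching it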;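 also: 0% = neutral control wells and 100% = L-leucinethiol positive control wells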
Env fusion inh: inhibitors of HIV-1 Env-driven cell-cell fusion, primary screen, HeLa-JRFL effector, CEM21 target cells, luciferase. inhibition, % at 12.3 µM. actives 1.1% (n = 360,000);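 active = mean replicate inhibition score of at least 50 and every replicate individually at or above 50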;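 also: 0% = plate neutral controls and 100% = maraviroc near 300 nM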
Ecoli rRNA inh: reduced GFP signal of wild-type E. coli, primary screen, bacterial rRNA inhibitor project, GFP/RFP fluorescence, OD600, single point. E. coli WT GFP vs humanized-ribosome RFP mutants, 24 h; stronger effect = lower value; DMSO median 0, no signal -100. GFP signal change (wild-type ribosome), % (concentration not given with the values). actives 1.6% (n = 350,000). AID 720706, 2013;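 active = significant combined selectivity score with lowered wild-type GFP, culture density cut under 30%, mutant RFP and density less affected; inactive = any of these conditions unmet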
PGC1a acetyl inh: inhibitors of PGC1a acetylation signal, primary screen, cell-based, U2OS, AlphaScreen, inhibitor mode; AlphaScreen anti-acetyl-lysine; with virally co-expressed GCN5 acetyltransferase; AID 651687, 2012; actives 0.17% (n = 350,000); inhibition, % at 15.6 µM;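 active = every replicate shows inhibition of at least 40%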;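 also: 0% = neutral control wells and 100% = positive control wells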
The depositor's hits bear a star; nt = no result given; [ ] = dose if it differs, or a comment. Shown are actives, neighbours in structure and some others; about 3.5% of the full set was active somewhere.

SMILES	FGF22 binding	Cneo AK release	ERAP1 HTS inh	Env fusion inh	Ecoli rRNA inh	PGC1a acetyl inh
C[C@H](CO)N1C[C@H](C)[C@H](CN(C)Cc2ccc(-c3ccccc3)cc2)Oc2ccc(NS(=O)(=O)c3cn(C)cn3)cc2CC1=O	0.0	nt	2.3	-17.3[16.7 µM]	1.9	0.1
O=C1CC[C@@H](CN(Cc2ccccc2)Cc2cn[nH]c2-c2cc3ccccc3o2)N1	0.0	-0.5	-2.9	5.3	-24.4*	nt
O=C(O)C1C2C=CC(C2)C1C(=O)Nc1ccccc1Br (stereo not given)	0.0	-0.3	0.5	6.1	1.9	nt
CS(=O)(=O)Nc1ccc(C(=O)NCCC2=CCCCC2)cc1	nt	1.9	nt	-20.2	nt	5.3
CC(C)(C)c1cnnn1-c1ccc(/C=N/Nc2ccc([N+](=O)[O-])cc2)cc1	43.0*	0.2	-4.3	-19.5	nt	nt
CC(=O)Oc1c(C(C)C)cc(N(C(C)=O)c2ccccc2)cc1C(C)C	0.0	nt	1.9	4.4	-22.2*	nt
Cc1ccc(N2C(=O)NC(NC(=O)C3CC3)(C(F)(F)F)C2=O)cc1 (stereo not given)	0.2	-2.5	-0.3	nt	11.3	17.4
Cc1ccc([N+](=O)[O-])cc1S(=O)(=O)N1CCN(C)CC1	0.3	nt	-4.4	4.5	18.2	-8.6
O=C(C(Cl)Cl)N1CCN(Cc2ccccc2)CC1	0.0	nt	-1.0	5.2	nt	nt
O=C(COC(=O)Cc1ccc(Cl)cc1)Nc1ccccc1F	0.1	nt	nt	-12.0	2.1	-6.3
O=C(O)CCC(=O)N1CCN(S(=O)(=O)c2ccc3ccccc3c2)CC1	0.2	-0.8	0.6	-11.2	4.7	nt
Cc1cc(C)cc(N(CC(=O)NCc2ccccc2Cl)S(=O)(=O)c2c(C)[nH]c(=O)[nH]c2=O)c1	-0.1	-0.2	-1.9	-0.6	-47.4	-8.9
Cc1nc(-c2ccc(NC(=O)c3ccccc3C)cc2)cs1	0.3	-10.2	-0.7	-98.4	-27.2*	18.5
O=c1nc(N2CCOCC2)nc(N/N=C/c2ccc3c(c2)OCO3)[nH]1	43.8*	nt	-0.9	-12.0	13.2	nt
Cc1ccc(N2C(=O)N3[C@H](c4cccc(C)c4)[C@@H]4C(=O)N(Cc5ccccc5)C(=O)[C@@H]4[C@]3(C)C2=O)cc1	0.0	1.3	-0.8	81.3*	2.0	nt
CN1C(=O)c2cc(NC(=O)c3cccc(F)c3)ccc2OC[C@@H]2O[C@H](CC(=O)NCc3ccccc3Cl)CC[C@@H]21	-0.1	-1.9	-0.3	nt	-5.2	-7.9
Cc1oc(-c2ccc(Cl)cc2)nc1CN1CCCN(C(=O)c2ccco2)CC1	-0.1	2.9	1.7	nt	-1.1	7.1
CC=Cc1ccc2n(c1=O)C[C@@H]1N[C@H]2[C@H](C(=O)NC2CCCC2)[C@H]1CO (mixture of isomers)	nt	nt	1.3	nt	-0.5	-0.4
CCCn1c(C)cc(C(=O)CN2C(=O)c3ccccc3S2(=O)=O)c1C	-0.1	-10.6	-2.5	67.3*	2.5	0.0
CN(C(=O)COC(=O)c1cc(-c2ccccc2Cl)nc2ccccc12)C1CCS(=O)(=O)C1 (stereo not given)	0.6	1.5	6.5	7.3	-9.3	7.2
COc1ccc(/C=C(\CC(=O)O)c2nc3ccccc3s2)cc1O	-0.2	0.0	2.2	-10.5	-25.2*	nt
CC1CCN(Cc2cc(=O)oc3ccc(C(C)C)cc23)CC1	0.1	-0.6	3.1	15.6	-22.6*	4.4
CCN1C(=O)/C(=C2/Sc3ccccc3N2CC)S/C1=N\c1ncn[nH]1	43.6*	-2.4	4.8	-5.2	nt	-5.9
COc1cc(NC(=O)Cc2c(C(=O)O)n(C)c3ccccc23)cc(OC)c1OC	42.9*	0.9	-0.3	-0.1	2.2	11.9
COc1cc(C)cc(C(=O)C=Cc2ccccc2)c1O	0.2	2.0	-1.2	-123.4	-52.1*	-17.4
SMILES	FGF22 binding	Cneo AK release	ERAP1 HTS inh	Env fusion inh	Ecoli rRNA inh	PGC1a acetyl inh
COc1ccc(-c2c(C(=O)c3ccccc3)[nH]c(N)c2C(N)=O)cc1OC	-0.3	nt	-5.7	5.7	7.4	nt
CCc1cccc(NC(=O)C2CCCN2S(=O)(=O)c2ccc3c(c2)CC(C)N3C(C)=O)c1 (stereo not given)	-0.1	8.5	-0.3	60.9*	-6.1	0.7
COCCNC(=O)c1ccc(CS(=O)(=O)c2ccc(OC)cc2)o1	-0.1	-0.6	-2.8	-30.9	11.2	2.0
Cc1ccccc1C(=O)Nc1ccc(N2CCCC2)cc1	-0.8	-0.4	-2.1	-24.1	-10.8	-18.1
Cc1cc(-c2ccccc2)nc2cc(C(=O)NCc3ccco3)nn12	-0.2	-0.1	2.3	-92.0	15.6	6.6
CC(Nc1nc(-c2ccc(F)cc2)cs1)c1nc2cc(C(F)(F)F)ccc2n1CCOCCO (stereo not given)	0.1	0.8	2.3	3.1	3.6	nt
COc1ccc(CN2CN(S(=O)(=O)c3cccs3)c3nc4ccccc4nc32)cc1	40.9	nt	0.9	-0.8	-42.3*	-3.7
O=C(COc1ccccc1)N1CCN(S(=O)(=O)c2cccs2)CC1	nt	-9.6	nt	-193.9	nt	-2.8
C[C@@H]1CN([C@@H](C)CO)C(=O)c2cc(NS(=O)(=O)c3ccccc3)ccc2O[C@H]1CN(C)C(=O)NC1CCCCC1	-0.3	111.7*	-1.4	nt	1.9	0.4
Cc1ccc(C(=O)O)cc1NC(=S)NC(=O)c1ccc(-c2ccccc2)cc1	43.0*	-12.4	4.5	-82.8	-8.9	1.5
COc1ccc(-c2nnc(SCc3nnc(-c4ccc(Cl)cc4)o3)n2-c2ccccc2)cc1	nt	-1.7	nt	65.1*	nt	-9.1
O=C(Nc1c(-c2ccccc2)[nH][nH]c1=O)c1ccc(-c2ccccc2)cc1	-0.1	nt	-1.3	-44.3	-14.2*	nt
COCc1cc(C)nc(Nc2ccc(C)cc2C)c1C#N	nt	-1.9	nt	nt	nt	-0.8
O=C(CCC(=O)N1CCN(S(=O)(=O)c2ccc(Cl)cc2)CC1)Nc1ccc(Cl)cc1Cl	43.4*	-2.5	3.1	1.0	nt	nt
CCC(Sc1nccn1C)C(=O)Nc1nnc(C)s1 (stereo not given)	0.2	-1.8	1.8	-1.8	7.7	8.2
COc1cccc(N(C(=O)Cc2cccs2)C(C(=O)NC2CCCC2)c2ccncc2)c1 (stereo not given)	-0.2	-5.5	-2.5	-27.2	-0.7	5.5
COc1ccc(OC)c(S(=O)(=O)Nc2ccccc2C(F)(F)F)c1	nt	-0.2	nt	-18.1	nt	-6.0
O=C(C[n+]1cc(Br)cc(Br)c1)c1ccc(-c2ccccc2)cc1	0.1	0.6	-0.6	16.9	-0.2	4.2
CC(C)NC(=O)N(C)C[C@@H]1OCCCC[C@H](C)Oc2ccc(NC(=O)c3ccccc3)cc2C(=O)N([C@H](C)CO)C[C@@H]1C	-0.1	nt	nt	14.3[16.7 µM]	-1.0	-2.5
